Here are results for 27 compounds from ChEMBL document CHEMBL5252659, “Discovery of a Potent and Selective Naphthyridine-Based Chemical Probe for Casein Kinase 2” (ACS Med Chem Lett, 2023).

Molecules are shown by their SMILES. ≈ marks a conversion by molar mass, not a printed value. Calls of active or inactive are those of the source. The calls are words filed in the database; no cut-off is given here.

The test system of data set [1] is L-363. Briefly: Antiproliferative activity against bortezomib-resistant human L-363 cells assessed as inhibition of cell proliferation at 1 uM incubated for 5 days by WST-1 assay. It is filed as functional. Details: scale not given: the % may be the effect or the level left. The settings on record: time 5 day.
Data set [2] deals with AMO1. Briefly: Antiproliferative activity against human AMO1 cells assessed as inhibition of cell proliferation at 1 uM incubated for 5 days by WST-1 assay. It counts as functional. Details: scale not given: the % may be the effect or the level left. To be noted: time 5 day. In general terms: Tetrazolium assays rely on reduction of a dye to a coloured formazan, in cell work by metabolically active cells.

For data set [3], the system named is L-363. Kind of data set: Antiproliferative activity against carfilzomib-resistant human L-363 cells assessed as inhibition of cell proliferation at 1 uM incubated for 5 days by WST-1 assay. It counts as functional. More on the design: scale not given: the % may be the effect or the level left. The settings on record: time 5 day.
The nature of data set [4]: Antiproliferative activity against human MUG-Chor1 cells assessed as inhibition of cell proliferation at 1 uM incubated for 5 days by WST-1 assay. It counts as functional. More on the design: scale not given: the % may be the effect or the level left. To be noted: time 5 day.
The subject of another data set is STA-ET-10. Kind of data set: (§1) Antiproliferative activity against human STA-ET-10 cells assessed as inhibition of cell proliferation at 1 uM incubated for 5 days by WST-1 assay. It is filed as functional. The settings on record: time 5.0 day. Put shortly: (§2)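 Ewing sarcoma cell lines were exposed to a single 1 μM concentration for 5 days. Viability was reported as percent viability, as part of a preliminary single-dose screen.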

Data set [5] concerns AMO1. Briefly: Antiproliferative activity against pomalidomide resistant human AMO1 cells assessed as inhibition of cell proliferation at 1 uM incubated for 5 days by WST-1 assay. Details: scale not given: the % may be the effect or the level left. It is filed as functional. To be noted: time 5 day.
The test system of data set [6] is L-363. Kind of data set: Antiproliferative activity against human L-363 cells assessed as inhibition of cell proliferation at 1 uM incubated for 5 days by WST-1 assay. To be noted: time 5 day. It counts as functional. More on the design: scale not given: the % may be the effect or the level left.
The next data set relates to STA-ET-1. Briefly: (§3) Antiproliferative activity against human STA-ET-1 cells assessed as inhibition of cell proliferation at 1 uM incubated for 5 days by WST-1 assay. It counts as functional. To be noted: time 5.0 day. An outline of the steps: as §2
A short description of data set [7]: Aqueous kinetic solubility of compound in PBS at pH 7.4 incubated for 24 hrs by Chemiluminescent nitrogen determination assay. It counts as physicochemical. To be noted: for solubility kinetic at 24 h: PBS, pH 7.4, read-out: Kinetic_solubility; for Kinetic_solubility: buffer, pH 7.4, 24 h.
Another data set concerns MDA-MB-231. Kind of data set: Anticancer activity against human MDA-MB-231 cells assessed as cell growth inhibition at 2 to 10 uM incubated for 24 to 72 hrs by WST-1 assay. To be noted: dose 2-10 µM, time lower […], time upper 72.0 hrs.
A short description of data set [8]: Permeability of compound incubated for 5 hrs by PAMPA based CLND assay. It is filed as ADME. In general terms: In PAMPA a lipid-coated filter parts donor from acceptor wells.
Data set [9] can be described thus: as §1. It counts as functional. Details: scale not given: the % may be the effect or the level left. The settings on record: time 5 day. An outline of the steps:
as §2

A short description of data set [10]: (§4) Antiproliferative activity against human RM-82 cells assessed as inhibition of cell proliferation at 1 uM incubated for 5 days by WST-1 assay. It counts as functional. Details: scale not given: the % may be the effect or the level left. To be noted: time 5 day.
Data set [11] can be described thus: as §3. More on the design: scale not given: the % may be the effect or the level left. To be noted: time 5 day. It counts as functional. Put shortly:
as §2

The subject of the next data set is RM-82. The data set is described as §4. It counts as functional. The settings on record: time 5.0 day.
The target in data set [12] is T1, Casein kinase II subunit alpha (Homo sapiens, UniProt P68400). Briefly: Inhibition of wild type human CK2alpha in presence of ATP by radiometric kinase assay.
The target in data set [13] is T1, Casein kinase II subunit alpha. Kind of data set: Inhibition of C-terminal Nano-Luc fused human CK2alpha expressed in HEK293 cells using NanoBRET NanoGlo substrate in presence of tracer K10 by NanoBRET assay. It counts as cell-based. A general note: In BRET a luciferase serves as donor, and the signal depends on an acceptor being close.
Data set [14] addresses T2, Casein kinase II subunit alpha' (Homo sapiens, UniProt P19784). Kind of data set: Inhibition of wild type human CK2alpha' in presence of ATP by radiometric kinase assay.
Data set [15] has as its target Phosphatidylinositol 4-phosphate 5-kinase type-1 gamma (Homo sapiens) (UniProt O60331). Kind of data set: Inhibition of wild type human PIP5K1C at 1 uM by DiscoverX scanMAX assay relative to control; values are per cent of control.
For data set [16], the target named is T2, Casein kinase II subunit alpha'. Kind of data set: Inhibition of C-terminal Nano-Luc fused human CK2alpha' expressed in HEK293 cells using NanoBRET NanoGlo substrate in presence of tracer K5 by NanoBRET assay. It counts as cell-based.
Data set [17] addresses T3, Homeodomain-interacting protein kinase 2 (Homo sapiens, UniProt Q9H2X6). Briefly: Inhibition of wild type human HIPK2 at 1 uM by DiscoverX scanMAX assay relative to control; values are per cent of control.
Target sequence in this assay (Q9H2X6 whole entry, looked up): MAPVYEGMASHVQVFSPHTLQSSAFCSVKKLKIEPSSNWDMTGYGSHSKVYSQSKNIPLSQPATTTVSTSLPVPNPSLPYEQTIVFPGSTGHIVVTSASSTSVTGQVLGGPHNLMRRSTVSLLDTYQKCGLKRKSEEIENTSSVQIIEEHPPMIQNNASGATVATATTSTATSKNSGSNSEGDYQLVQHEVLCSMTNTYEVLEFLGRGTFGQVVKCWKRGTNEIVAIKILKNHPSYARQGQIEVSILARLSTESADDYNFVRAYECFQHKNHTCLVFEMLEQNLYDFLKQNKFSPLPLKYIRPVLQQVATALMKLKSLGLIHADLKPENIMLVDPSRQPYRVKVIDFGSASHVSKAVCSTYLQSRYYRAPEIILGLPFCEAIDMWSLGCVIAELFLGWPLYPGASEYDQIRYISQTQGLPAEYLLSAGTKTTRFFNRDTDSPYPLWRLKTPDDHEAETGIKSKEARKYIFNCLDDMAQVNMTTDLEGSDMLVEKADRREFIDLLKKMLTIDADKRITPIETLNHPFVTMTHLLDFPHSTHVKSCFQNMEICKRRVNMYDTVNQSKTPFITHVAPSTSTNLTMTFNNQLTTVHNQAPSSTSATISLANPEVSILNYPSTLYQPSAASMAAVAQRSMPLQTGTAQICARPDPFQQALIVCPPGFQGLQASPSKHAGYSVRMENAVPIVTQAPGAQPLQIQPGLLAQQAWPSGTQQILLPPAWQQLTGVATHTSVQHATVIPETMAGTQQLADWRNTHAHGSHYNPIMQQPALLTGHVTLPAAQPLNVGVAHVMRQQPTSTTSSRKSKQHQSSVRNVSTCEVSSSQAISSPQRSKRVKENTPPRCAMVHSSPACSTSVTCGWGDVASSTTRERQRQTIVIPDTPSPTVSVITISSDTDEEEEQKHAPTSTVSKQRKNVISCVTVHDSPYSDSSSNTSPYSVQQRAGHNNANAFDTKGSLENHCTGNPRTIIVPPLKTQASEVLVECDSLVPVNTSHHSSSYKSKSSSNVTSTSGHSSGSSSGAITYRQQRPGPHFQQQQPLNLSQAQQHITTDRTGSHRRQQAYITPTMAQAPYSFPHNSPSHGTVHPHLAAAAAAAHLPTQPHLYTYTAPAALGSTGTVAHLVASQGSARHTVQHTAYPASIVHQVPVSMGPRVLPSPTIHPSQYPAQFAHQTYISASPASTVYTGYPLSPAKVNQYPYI
Data set [18] deals with T3, Homeodomain-interacting protein kinase 2. Kind of data set: Inhibition of wild type human HIPK2 in presence of ATP by radiometric kinase assay.
Target sequence in this assay (Q9H2X6 whole entry): as the sequence (Q9H2X6 whole entry, looked up) above
Data set [19] has as its target Death-associated protein kinase 2 (Homo sapiens, UniProt Q9UIK4). Briefly: Inhibition of wild type human DAPK2 in presence of ATP by radiometric kinase assay.

T2 sequence (P19784 whole entry): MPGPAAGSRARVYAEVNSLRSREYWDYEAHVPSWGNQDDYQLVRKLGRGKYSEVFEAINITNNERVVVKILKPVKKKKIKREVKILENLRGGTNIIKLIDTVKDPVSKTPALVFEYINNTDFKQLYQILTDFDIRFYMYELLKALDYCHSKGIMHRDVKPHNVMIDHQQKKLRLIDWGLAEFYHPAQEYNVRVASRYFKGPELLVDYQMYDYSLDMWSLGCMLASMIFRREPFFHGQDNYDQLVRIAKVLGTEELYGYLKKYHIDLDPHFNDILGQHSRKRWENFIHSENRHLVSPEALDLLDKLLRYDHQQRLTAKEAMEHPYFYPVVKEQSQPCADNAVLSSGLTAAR
T1 sequence (P68400 whole entry, the tested form may be a part): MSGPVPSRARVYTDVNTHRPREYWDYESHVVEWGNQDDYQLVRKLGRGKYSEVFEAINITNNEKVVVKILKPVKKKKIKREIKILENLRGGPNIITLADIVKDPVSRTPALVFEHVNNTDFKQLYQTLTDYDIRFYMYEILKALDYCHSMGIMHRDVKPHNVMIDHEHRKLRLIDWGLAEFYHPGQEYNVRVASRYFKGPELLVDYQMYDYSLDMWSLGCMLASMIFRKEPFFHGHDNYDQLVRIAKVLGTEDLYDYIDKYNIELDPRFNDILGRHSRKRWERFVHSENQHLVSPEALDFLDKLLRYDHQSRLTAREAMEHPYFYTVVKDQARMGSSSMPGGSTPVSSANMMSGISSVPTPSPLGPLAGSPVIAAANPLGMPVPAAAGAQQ
Phosphatidylinositol 4-phosphate 5-kinase type-1 gamma (Homo sapiens), sequence (O60331 whole entry, the tested form may be a part): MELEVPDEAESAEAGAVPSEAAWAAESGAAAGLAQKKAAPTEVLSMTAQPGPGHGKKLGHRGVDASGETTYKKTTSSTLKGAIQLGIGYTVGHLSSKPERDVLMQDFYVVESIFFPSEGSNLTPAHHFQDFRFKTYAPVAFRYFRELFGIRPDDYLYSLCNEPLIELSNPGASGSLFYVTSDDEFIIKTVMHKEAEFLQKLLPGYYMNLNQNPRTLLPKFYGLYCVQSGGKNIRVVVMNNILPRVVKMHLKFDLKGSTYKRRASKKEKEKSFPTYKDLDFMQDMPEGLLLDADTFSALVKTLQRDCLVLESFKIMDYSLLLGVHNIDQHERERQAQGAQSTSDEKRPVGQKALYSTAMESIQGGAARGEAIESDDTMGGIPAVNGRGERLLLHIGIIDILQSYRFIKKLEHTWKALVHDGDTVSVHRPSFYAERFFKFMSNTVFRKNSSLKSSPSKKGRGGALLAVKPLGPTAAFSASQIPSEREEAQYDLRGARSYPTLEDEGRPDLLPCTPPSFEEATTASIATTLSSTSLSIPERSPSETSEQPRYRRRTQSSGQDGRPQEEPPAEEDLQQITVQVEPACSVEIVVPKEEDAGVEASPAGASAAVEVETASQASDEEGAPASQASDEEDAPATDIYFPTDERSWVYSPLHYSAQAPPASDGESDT
Death-associated protein kinase 2, sequence (Q9UIK4 whole entry): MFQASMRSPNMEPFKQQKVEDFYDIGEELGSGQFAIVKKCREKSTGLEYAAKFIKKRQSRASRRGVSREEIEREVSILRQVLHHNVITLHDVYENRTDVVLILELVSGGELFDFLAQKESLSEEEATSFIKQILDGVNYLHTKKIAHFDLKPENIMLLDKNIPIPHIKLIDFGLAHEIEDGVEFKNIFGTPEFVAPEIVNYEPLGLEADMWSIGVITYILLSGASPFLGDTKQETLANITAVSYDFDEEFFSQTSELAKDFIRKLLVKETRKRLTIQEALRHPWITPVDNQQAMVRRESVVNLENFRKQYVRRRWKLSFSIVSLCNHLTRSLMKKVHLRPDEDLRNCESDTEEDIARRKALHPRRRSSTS

As to `CCC(=O)Nc1cc(Nc2cc(NC3CC3)n3ncc(C#N)c3n2)ccc1C`, the Activity with L-363 [1] came out at 9%; with AMO1 [2] it was 9%; with L-363 [3], 9%; in [4], 55%; with AMO1 [5] it was 9%; in the data set with L-363 [6] it was 9%. The outcome with STA-ET-10 and with STA-ET-1 was inactive.

Regarding `COc1cccc(CCNc2nc3cc(C(=O)O)ccc3c3cncnc23)c1`, the solubility kinetic at 24 h in data set [7] was 152 µM (≈ 56.8 µg/mL).

Compound `O=C(O)c1ccc2c(c1)nc(NCCc1ccccc1)c1ncncc12` yielded a Kinetic_solubility in data set [7] of 146.4 µM.

Regarding `O=C(O)c1ccc2c(c1)nc(Nc1cccc(Cl)c1)c1ccncc12` [SILMITASERTIB], in the data set on MDA-MB-231, the result was Active. In data set [7], the Kinetic_solubility worked out at 277.1 µM. Moreover, in [8], the permeability entry is “Permeable”. Besides, the results for the Activity in data set [9], in data set [10] and in [11] were 63%, 63% and 21%, respectively.

Consider `O=C(O)c1ccc2c(c1)nc(Nc1ccc3ccccc3c1)c1ccncc12`, for which the Kinetic_solubility in data set [7] was determined as 32.8 µM.

With `O=C(O)c1ccc2c(c1)nc(Nc1ccc(Cl)cc1)c1ncncc12`, the solubility kinetic at 24 h in data set [7] was found to be 209 µM (≈ 73.3 µg/mL).

For `O=C(O)c1ccc2c(c1)nc(Nc1ccc(F)c(Cl)c1)c1ccncc12`, the Kinetic_solubility in [7] was 148.4 µM.

Regarding `N#Cc1cccc(Nc2nc3cc(C(=O)O)ccc3c3cnccc23)c1`, the Kinetic_solubility in data set [7] stood at 131.7 µM. Also, the outcome with STA-ET-10, in the data set with RM-82 and in the data set on STA-ET-1 was inactive.

Regarding `O=C(O)c1ccc2c(c1)nc(Nc1ccccc1)c1ncncc12`, in [7], the solubility kinetic at 24 h was 168 µM (≈ 53.2 µg/mL).

As for `O=C(O)c1ccc2c(c1)nc(Nc1ccccc1Cl)c1ncncc12`, in data set [7], the Kinetic_solubility stood at 121.8 µM.

`O=C(O)c1ccc2c(c1)nc(NCCc1cccc(Cl)c1)c1ccncc12`: the solubility kinetic at 24 h in [7] was found to be 184 µM (≈ 69.5 µg/mL).

In the case of `O=C(O)c1ccc2c(c1)nc(NCCc1cccc(F)c1)c1ccncc12`, the solubility kinetic at 24 h in [7] came to 188 µM (≈ 67.8 µg/mL).

As for `O=C(O)c1ccc2c(c1)nc(Nc1ccccc1)c1ccncc12`, in data set [7], the solubility kinetic at 24 h stood at 184 µM (≈ 58.1 µg/mL).

Compound `O=C(O)c1ccc2c(c1)nc(Nc1ccc(Cl)cc1)c1ccncc12` had a Kinetic_solubility in data set [7] of 25.3 µM.

With `COc1cccc(Nc2nc3cc(C(=O)O)ccc3c3cnccc23)c1`, the solubility kinetic at 24 h in data set [7] was found to be 190 µM (≈ 65.8 µg/mL).

Turning to `O=C(O)c1ccc2c(c1)nc(NCCc1cccc(F)c1)c1ncncc12`, the Kinetic_solubility in data set [7] turned out to be 147 µM.

Turning to `O=C(O)c1ccc2c(c1)nc(Nc1ccc3ccccc3c1)c1ncncc12`, in data set [7], the Kinetic_solubility worked out at 54.3 µM.

With `COc1cccc(CCNc2nc3cc(C(=O)O)ccc3c3cnccc23)c1`, the solubility kinetic at 24 h in [7] was 180 µM (≈ 67.4 µg/mL).

Broadly, the IC50 is the concentration needed to halve the response being measured. Usually residual activity stands for what remains of the control signal, in per cent. As for `O=C(O)c1ccc2c(c1)nc(NCc1ccccc1)c1ncccc12`, the IC50 in data set [12], in [13], in [14] and in data set [16] was greater than 10 µM throughout. The compound also displayed a residual activity in [15] of 15%.

As for `O=C(O)c1ccc2c(c1)nc(NCCc1ccccc1)c1ccncc12`, the solubility kinetic at 24 h in [7] amounted to 171 µM (≈ 58.9 µg/mL).

Turning to `O=C(O)c1ccc2c(c1)nc(Nc1ccc(F)c(Cl)c1)c1ncncc12`, in data set [7], the Kinetic_solubility is 49.1 µM.

Consider `O=C(O)c1ccc2c(c1)nc(Nc1cccc(F)c1)c1ncncc12`, for which, in data set [7], the solubility kinetic at 24 h is 192 µM (≈ 64.2 µg/mL).

Turning to `O=C(O)c1ccc2c(c1)nc(NCc1ccccc1)c1ncncc12`, the solubility kinetic at 24 h in data set [7] came out at 211 µM (≈ 69.6 µg/mL). The Activity is listed as 44% with AMO1 [2] and 36% in the data set on L-363 [6]. The residual activity in [17] is 30%. Also, the permeability entry in [8] is “Permeable”. Moreover, the 50% inhibitory concentration (IC50) in data set [18] came to 0.6 µM; in [19] it was 1.5 µM. Also, the outcome in the data set on STA-ET-10, in the data set on RM-82 and with STA-ET-1 was inactive.

For `O=C(O)c1ccc2c(c1)nc(Nc1cccc(F)c1)c1ccncc12`, the solubility kinetic at 24 h in data set [7] amounted to 237 µM (≈ 78.9 µg/mL).

`N#Cc1cccc(Nc2nc3cc(C(=O)O)ccc3c3cncnc23)c1` gave a Kinetic_solubility in data set [7] of 66.7 µM. For the same compound, the outcome in the data set with STA-ET-10, with RM-82 and in the data set with STA-ET-1 was inactive.

Consider `O=C(O)c1ccc2c(c1)nc(NCc1ccccc1)c1ccncc12`, for which the solubility kinetic at 24 h in data set [7] was determined as 202 µM (≈ 66.7 µg/mL).

In data set [7], `O=C(O)c1ccc2c(c1)nc(NCCc1cccc(Cl)c1)c1ncncc12` showed a Kinetic_solubility of 109.1 µM.
